Screening results as filed in PubChem.
CFTR F508del cor – CFTR F508del correction in bronchial cells; hit rate 0.36% among 350,000; CFBE cells, YFP halide quenching; stimulated with forskolin plus potentiator P3; % fluorescence drop versus neutral controls; activity (quench increase), % at 7.58 µM;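 active means mean added fluorescence quench of at least 8% versus neutral control, with both replicates also reaching 8%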;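 further: cells transiently co-express mutant CFTR-F508del with the halide-sensitive YFP; corrector assay measuring rescue of mutant channel to the surface after 24 h compound exposure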
FN deposit inh – fibronectin deposition inhibition; AH1F fibroblasts, Alexa488-fibronectin deposition fluorescence, overnight; inhibition, % at 12.6 µM; hit rate 0.086% among 350,000; AID 743247;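 active means mean inhibition across replicates of 30% or more, regardless of how many single replicates reach that level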;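 further: positive control wells lacked labelled fibronectin entirely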
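test system = AH1F fibroblasts assembling fluorescent fibronectin matrix | quantity = 10000 AH1F cells per well | buffer or medium = DMEM plus 2% serum, read in PBS | doses = single dose, pinned | incubation = 1 h cell attachment, overnight exposure to compound and label | detection = fluorescence at 485 nm excitation, 525 nm emission | read-out basis = inhibition from reduced deposited-fibronectin fluorescence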
PGC1a acetyl inh – PGC1a acetylation modulation, inhibitor mode; U2OS PGC1a acetylation, AlphaScreen anti-acetyl-lysine; with virally co-expressed GCN5 acetyltransferase; inhibition, % at 15.6 µM; hit rate 0.17% among 350,000;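 active means every replicate shows inhibition of at least 40%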;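 further: 0% = neutral control wells and 100% = positive control wells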
HIV Env fusion – blocks HIV Env-driven cell-cell fusion. HeLa-JRFL Env/CEM21 cell fusion, luciferase. inhibition, % at 12.3 µM. hit rate 1.1% among 360,000. AID 651610;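 active means mean replicate inhibition score of at least 50 and every replicate individually at or above 50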;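 further: 0% = plate neutral controls and 100% = maraviroc near 300 nM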
PAX8 inh HTS – PAX8 transcriptional activity inhibition. hit rate 1.2% among 360,000. RMG-I TPO-luciferase reporter, SteadyGlo, 24 h. AID 652154. inhibition, % at 12.6 µM;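 active means mean replicate inhibition at least 60% with every replicate also reaching 60%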;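 further: luciferase light reporting Pax8 driven TPO promoter activity; plate controls were median of neutral control wells for no effect and mitoxantrone controls for full effect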
EWS-Fli block – blocks EWS/Fli oncoprotein-driven transcription; A673 NR0B1-luciferase reporter, viability-normalised; inhibition, % at 12.6 µM; hit rate 0.67% among 350,000;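 active means mean inhibition of at least 50% after viability correction, with every replicate also passing that limit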;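 further: firefly luciferase signal divided by Alamar Blue viability fluorescence both relative to DMSO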
An asterisk follows results filed as active; [ ] = dose if it differs, or a comment. Only some compounds are listed: those with a hit (about 2.3% of all), similar ones and a draw of the others.

For Cn1nnnc1Sc1ncnc2scc(-c3ccccc3Br)c12 the results were CFTR F508del cor -7.4, FN deposit inh 25.0, PGC1a acetyl inh -4.8, HIV Env fusion -5.2, PAX8 inh HTS 82.9* and EWS-Fli block 2.8.
For Cc1noc(C)c1S(=O)(=O)Nc1ccc2c(c1)CC(=O)N([C@@H](C)CO)C[C@@H](C)[C@@H](CN(C)S(C)(=O)=O)O2 the results were CFTR F508del cor 0.7, PGC1a acetyl inh 2.4, HIV Env fusion 1.2[16.7 µM], PAX8 inh HTS -31.3 and EWS-Fli block 2.5.
O=C(Nc1ccc(F)cc1)N1CCCCN2[C@H](C1)[C@@H](c1ccc(-c3cccc(F)c3)cc1)[C@@H]2CO was read as CFTR F508del cor -0.9, PGC1a acetyl inh -1.6, PAX8 inh HTS 2.3 and EWS-Fli block 6.0.
CCOc1ccc(C(=O)Nc2nnc(SCC(=O)NCC3CCCO3)s2)cc1 (stereo unspecified) was read as CFTR F508del cor 1.6, FN deposit inh 6.4, HIV Env fusion 14.2, PAX8 inh HTS -10.3 and EWS-Fli block 64.8*.
`COc1ccccc1S(=O)(=O)N(C)C[C@H]1OCc2ccccc2-c2c(n(C)c3ccccc23)C(=O)N([C@H](C)CO)C[C@@H]1C` gave CFTR F508del cor -4.1, FN deposit inh -2.2, PGC1a acetyl inh 19.2, HIV Env fusion 9.5[16.7 µM], PAX8 inh HTS 61.9* and EWS-Fli block 19.2.
For O=C(Nc1ccccc1)N1CCCCN2[C@H](CO)[C@H](c3ccc(C#Cc4ccccc4)cc3)[C@H]2C1 the results were CFTR F508del cor -7.0, FN deposit inh 2.3, PGC1a acetyl inh -5.0, PAX8 inh HTS 108.9* and EWS-Fli block 63.3*.
`O=C(CN1C(=O)C2CC=CCC2C1=O)Nc1nccs1` (stereo unspecified) gave PGC1a acetyl inh 50.1*.
Cc1ccc(S(=O)(=O)Nc2ccc3c(c2)CC(=O)N([C@@H](C)CO)C[C@H](C)[C@@H](CN(C)Cc2ccc(-c4ccccc4)cc2)O3)cc1 was read as CFTR F508del cor 1.1, FN deposit inh -0.2, PGC1a acetyl inh -5.4, HIV Env fusion 75.2*[16.7 µM] and EWS-Fli block 13.8.
C[C@H]1CN([C@@H](C)CO)C(=O)c2cc(NC(=O)CCCCCC(=O)Nc3ccccc3N)ccc2O[C@H]1CN(C)Cc1ccc(Cl)c(Cl)c1 was read as CFTR F508del cor 2.4, PGC1a acetyl inh -4.2 and EWS-Fli block 17.7.
For COc1ccc2c3c(n(C)c2c1)[C@@H](CO)N(S(=O)(=O)c1ccc(C)cc1)CC31CN(S(=O)(=O)c2ccc(C)cc2)C1 the results were CFTR F508del cor 1.3, PGC1a acetyl inh -10.1 and EWS-Fli block 7.6.
For C[C@@H]1CN([C@H](C)CO)C(=O)Cc2cc(NC(=O)Nc3ccc(F)cc3)ccc2O[C@@H]1CN(C)Cc1ccc(Cl)c(Cl)c1 the results were CFTR F508del cor 4.9, FN deposit inh -7.0, PGC1a acetyl inh -0.7, HIV Env fusion -3.3[16.7 µM], PAX8 inh HTS 109.0* and EWS-Fli block -20.9.
O=C(/C=C/Nc1ccc(Br)cc1F)c1ccco1 was read as CFTR F508del cor -3.8, FN deposit inh 2.3, PGC1a acetyl inh 4.0, HIV Env fusion -108.9, PAX8 inh HTS -89.3 and EWS-Fli block 73.4*.
`C[C@@]12C(=O)N(Cc3ccco3)CC(=O)N1[C@H]1c3cc(Cl)ccc3OC[C@@H]1[C@@H]2c1ccccc1` gave CFTR F508del cor 1.4, FN deposit inh 12.9, PGC1a acetyl inh -10.8, HIV Env fusion 16.3, PAX8 inh HTS 21.0 and EWS-Fli block 0.0.
For COc1ccc(C#Cc2ccc([C@H]3[C@H](CO)N4CCCCN(C(=O)Nc5cccc(F)c5)C[C@@H]34)cc2)cc1 the results were CFTR F508del cor -3.8, PGC1a acetyl inh -4.0, PAX8 inh HTS inconclusive and EWS-Fli block 27.3.
For C[C@H](O)C#Cc1ccc2c(c1)O[C@H](CN(C)CC1CC1)[C@H](C)CN([C@@H](C)CO)S2(=O)=O the results were CFTR F508del cor -1.0, PGC1a acetyl inh 6.3, HIV Env fusion -3.7[16.7 µM] and EWS-Fli block -1.7.
Cc1ccc2nc(-c3cccc(N)c3)oc2c1 was read as CFTR F508del cor 1.1, PGC1a acetyl inh 4.2 and EWS-Fli block 59.0*.
`CCOC(=O)c1cc([N+](=O)[O-])c([N+](=O)[O-])cc1NC(C)=O` gave CFTR F508del cor -0.7, FN deposit inh -2.1, PGC1a acetyl inh -1.6, PAX8 inh HTS 23.3 and EWS-Fli block 62.5*.
Screening COc1ccc2c3c(n(C)c2c1)[C@H](CO)N(C(=O)Nc1ccc(F)cc1)CC31CN(S(=O)(=O)c2cccc(F)c2)C1 returned CFTR F508del cor 6.8, PGC1a acetyl inh -0.9 and EWS-Fli block -6.6.
